ChEMBL document CHEMBL4311948, “Exploring the Natural Piericidins as Anti-Renal Cell Carcinoma Agents Targeting Peroxiredoxin 1” (J Med Chem, 2019)

What was measured:
[1] = system: ACHN; assay: Cytotoxicity against human ACHN cells assessed as reduction in cell viability measured after 72 hrs by CCK8 assay; type: functional, cell-based
Summary of the method: (§1)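 Cells were grown in 10% FBS medium: MEM for ACHN, RPMI1640 for OS-RC-2 and 786-O, DMEM for HK-2. They were seeded at 400–800 cells/well in 384-well plates and treated with a range of compound concentrations or solvent control, with sorafenib as positive control. After 72 h, CCK-8 absorbance was read at 450 nm in triplicate, and IC50 was taken from dose-response curves.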

[2] = system: OS-RC-2; assay: Cytotoxicity against human OS-RC2 cells assessed as reduction in cell viability measured after 72 hrs by CCK8 assay; type: functional, cell-based; conditions: OS-RC-2, 72 h; summary of the method: as §1
[3] = system: 786-0; assay: Cytotoxicity against human 786-O cells assessed as reduction in cell viability measured after 72 hrs by CCK8 assay; type: functional, cell-based; conditions: 786-0, 72 h; summary of the method: as §1
[4] = system: ACHN; assay: Cytotoxicity against human ACHN cells harboring shPRDX1 gene assessed as reduction in cell viability measured after 72 hrs by CCK8 assay; type: functional, cell-based
Summary of the method: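 Transfectants were selected with puromycin (1 μg/mL), and knockdown was confirmed by immunoblot. Viability was read by CCK-8 after 72 h of compound exposure in 384-well plates at 400–800 cells/well in MEM with 10% FBS, and IC50 was taken from dose-response curves.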

[5] = system: HK-2; assay: Cytotoxicity against human HK2 cells assessed as reduction in cell viability measured after 72 hrs by CCK8 assay; type: cell-based; conditions: HK-2, 72 h; summary of the method: as §1
[6] = Homo sapiens, ACHN, 72 h, read-out: IC50

Compound	IC50 [1]	IC50 [2]	IC50 [3]	IC50 [4, 6]	IC50 [5]	IC50 ([4]; achn)
COc1nc(C/C=C(\C)C/C=C/C(C)=C/[C@@H](C)[C@@H](O[C@@H]2O[C@H](CO[C@H]3O[C@H](CO)[C@@H](O)[C@H](O)[C@H]3O)[C@@H](O)[C@H](O)[C@H]2O)/C(C)=C/CO)c(C)c(O)c1OC	23 µM	> 100 µM	> 100 µM	58 µM	> 100 µM	–
COc1nc(C/C=C(\C)C/C(C)=C/C(C)=C/[C@@H](C)[C@@H](O)/C(C)=C/[C@@](C)(O)[C@H](C)O)c(C)c(O)c1OC	3.8 µM	4.1 µM	> 100 µM	13 µM	63 µM	–
C/C=C(\C)[C@H](O[C@@H]1O[C@H](CO[C@H]2O[C@H](CO)[C@H](O)[C@H](O)[C@H]2O)[C@@H](O)[C@H](O)[C@H]1O)[C@H](C)/C=C(C)/C=C/C/C(C)=C/Cc1nc(OC)c(OC)c(O)c1C	4.5 µM	> 100 µM	> 100 µM	9 µM	> 100 µM	–
COc1nc(C/C=C(\C)C/C=C/C(C)=C/[C@@H](C)[C@@H](O[C@@H]2O[C@H](CO)[C@@H](O)[C@H](O)[C@H]2O)[C@@]2(C)O[C@@H]2C)c(C)c(O)c1OC	2.8 µM	30 µM	19 µM	–	–	–
C/C=C(\C)[C@H](O[C@@H]1O[C@H](CO)[C@@H](O)[C@H](O)[C@H]1O)[C@H](C)/C=C(C)/C=C/C/C(C)=C/Cc1nc(OC)cc(O)c1C	3.8 µM	14 µM	15 µM	–	–	–
C/C=C(\C)[C@H](O[C@@H]1O[C@H](CO)[C@@H](O)[C@H](O)[C@H]1O)[C@H](C)/C=C(\C)[C@@H](OC)[C@@H](O)C/C(C)=C/Cc1nc(OC)c(OC)c(O)c1C	2.4 µM	> 100 µM	> 100 µM	–	–	–
C/C=C(\C)C(=O)[C@H](C)/C=C(C)/C=C/C/C(C)=C/Cc1nc(OC)c(OC)c(O)c1C	> 100 µM	22 µM	> 100 µM	> 100 µM	–	–
COc1nc(C/C=C(\C)C/C=C/C(C)=C/[C@@H](C)[C@@H](O[C@@H]2O[C@H](CO)[C@@H](O)[C@H](O)[C@H]2O)/C(C)=C/CO)c(C)c(O)c1OC	7.21 µM	> 100 µM	> 100 µM	–	> 100 µM	Not Active
C/C=C/[C@H](O)[C@H](C)/C=C(C)/C=C/C/C(C)=C/Cc1nc(OC)c(OC)c(O)c1C	4.1 µM	11 µM	> 100 µM	11 µM	–	–
COc1nc(C/C=C(\C)C/C=C/C=C/[C@@H](C)[C@@H](O[C@@H]2O[C@H](CO)[C@@H](O)[C@H](O)[C@H]2O)/C(C)=C/CO)c(C)c(O)c1OC	2.5 µM	79 µM	28 µM	–	–	–
C/C=C(\C)[C@H](O[C@@H]1O[C@H](CO)[C@@H](O)[C@H](O)[C@H]1O)[C@H](C)/C=C(C)/C=C/C/C(C)=C/Cc1nc(OC)c(OC)c(O[C@@H]2O[C@H](CO)[C@@H](O)[C@H](O)[C@H]2O)c1C	28 µM	> 100 µM	> 100 µM	–	1.1 µM	–
C/C=C(\C)[C@H](O)[C@H](C)/C=C(C)/C=C(\C)C/C(C)=C/Cc1nc(OC)c(OC)c(O)c1C	14 µM	17 µM	50 µM	68 µM	45 µM	–
COc1nc(C/C=C(\C)C/C=C/C(C)=C/[C@@H](C)[C@@H](O[C@@H]2O[C@H](CO[C@H]3O[C@H](CO)[C@H](O)[C@H](O)[C@H]3O)[C@@H](O)[C@H](O)[C@H]2O)/C(C)=C/CO)c(C)c(O)c1OC	> 100 µM	> 100 µM	> 100 µM	–	> 100 µM	–
C/C=C(\C)[C@H](O[C@@H]1O[C@H](CO[C@H]2O[C@H](CO)[C@@H](O)[C@H](O)[C@H]2O)[C@@H](O)[C@H](O)[C@H]1O)[C@H](C)/C=C(C)/C=C/C/C(C)=C/Cc1nc(OC)c(OC)c(O)c1C	21 µM	> 100 µM	> 100 µM	–	> 100 µM	–
COc1nc(C/C=C(\C)C/C(C)=C/C(C)=C/[C@@H](C)[C@@H](O)[C@]2(C)O[C@H]2C)c(C)c(O)c1OC	> 100 µM	22 µM	> 100 µM	> 100 µM	> 100 µM	–
COc1nc(C/C=C(\C)C[C@H](O)[C@H](OC)/C(C)=C/[C@@H](C)[C@@H](O[C@@H]2O[C@H](CO)[C@@H](O)[C@H](O)[C@H]2O)/C(C)=C/CO)c(C)c(O)c1OC	60 µM	> 100 µM	> 100 µM	–	–	–
COc1nc(C/C=C(\C)C/C(C)=C/C(C)=C/[C@@H](C)[C@@H](O)/C(C)=C/[C@](C)(O)[C@@H](C)O)c(C)c(O)c1OC	2.4 µM	5.3 µM	> 100 µM	8.2 µM	44 µM	–
C/C=C(\C)[C@H](O[C@@H]1O[C@H](CO)[C@@H](O)[C@H](O)[C@H]1O)[C@H](C)/C=C/C=C/C/C(C)=C/Cc1nc(OC)c(OC)c(O)c1C	0.31 µM	2.6 µM	0.99 µM	–	–	–
